Results as given in ChEMBL document CHEMBL1156237, “Antiviral activity of benzimidazole derivatives. II. Antiviral activity of 2-phenylbenzimidazole derivatives” (Bioorg Med Chem, 2010).
Active and inactive are the calls of the source.

Key:
[1] = Cytotoxicity against BHK cells after 48 to 96 hrs by MTT assay; type: cell-based, Mesocricetus auratus; settings: hamster
Method in brief: (§1)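 Cell seeding: MDBK at 6 × 10^5 cells/mL in MEM-E with 10% horse serum and 1 mM Na pyruvate; BHK at 1 × 10^6 cells/mL in MEM-E with 10% FBS. Serial compound dilutions, 37 °C, 5% CO2. Viability of mock-infected cells by MTT after 48–96 h; CC50 is the concentration reducing viability by 50%.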

Vaccinia virus = test: Antiviral activity against Vaccinia virus Elstree-Lister infected in african green monkey Vero cells after 3 days by plaque reduction assay; type: functional, organism-based; settings: Orthopoxvirus vaccinia, 72 h
[2] = Cytotoxicity against MDBK cells after 48 to 96 hrs by MTT assay; type: cell-based, Bos taurus; settings: cattle; method in brief: as §1
Poliovirus 1 = test: Antiviral activity against Polio virus type1 Sabin strain Chat infected in african green monkey Vero cells after 2 days by plaque reduction assay; type: functional, organism-based, Human poliovirus 1 strain Sabin; settings: Enterovirus C, 48 h
Human alphaherpesvirus 1 = test: Antiviral activity against HSV1 KOS infected in african green monkey Vero cells after 3 days by plaque reduction assay; type: functional, organism-based; settings: Human alphaherpesvirus 1, KOS, 72 h
Method in brief: (§2)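 Plaque reduction assay. Vero 76 cells at 2 × 10^5/well, grown overnight to confluence in D-MEM with 10% FBS. Infected 2 h with 50–100 PFU/well, unadsorbed virus removed. Overlay of D-MEM with 1% inactivated FBS and 0.75% methylcellulose, with or without serial compound dilutions. Incubated at 37 °C for 3 days (HSV-1 KOS, CVB-2 Ohio-1) or 5 days (RSV A2). Fixed and stained with crystal violet in 50% ethanol; plaques counted; EC50 by linear regression.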

Yellow fever virus = test: Antiviral activity against Yellow fever virus 17D infected in BHK cells assessed as protection from virus-induced cytopathogenicity after 3 to 4 days by MTT method; type: functional, organism-based
[3] = tested on: Respiratory syncytial virus; test: Antiviral activity against RSV A2 infected in african green monkey Vero cells after 5 days by plaque reduction assay; type: functional, organism-based; settings: human respiratory syncytial virus, A2, Vero, 120 h; method in brief: as §2
[4] = (§3) Cytotoxicity against human MT4 cells after 96 hrs by MTT assay; type: cell-based; settings: MT4 cells
Method in brief: (§4)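 Exponentially growing MT-4 cells at 1 × 10^5 cells/mL in RPMI-1640 with 10% FCS, exposed to serial compound dilutions at 37 °C, 5% CO2. Viability by MTT after 96 h; CC50 is the concentration reducing viability of mock-infected cells by 50%.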

[5] = Cytotoxicity against african green monkey Vero cells; type: cell-based; settings: chlorocebus sabaeus
Method in brief: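 Vero 76 monolayers exposed to serial compound dilutions, run in parallel on the same 24-well plates as the plaque-reduction assays. CC50 is the concentration reducing viability of mock-infected cells by 50%.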

[6] = Selectivity index, ratio of CC50 for african green monkey Vero cells to EC50 for Vaccinia virus Elstree-Lister; type: toxicity, cell-based; settings: read-out: Ratio CC50/EC50
[7] = tested on: Vesicular stomatitis virus; test: Antiviral activity against VSV Indiana lab infected in african green monkey Vero cells after 2 days by plaque reduction assay; type: functional, organism-based
[8] = tested on: Human immunodeficiency virus 1; test: Antiviral activity against HIV1 3B infected in human MT4 cells assessed as protection from virus-induced cytopathogenicity after 4 days by MTT method; type: functional, organism-based
Method in brief: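 MT-4 cells, 1 × 10^4/well in RPMI with or without serial compound dilutions, infected with HIV-1 IIIB, 100 CCID50 (m.o.i. 0.01). Protection from virus-induced cytopathogenicity read by MTT.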

[9] = tested on: Bovine viral diarrhea virus 1; test: Antiviral activity against Bovine viral diarrhea virus NADL infected in MDBK cells assessed as protection from virus-induced cytopathogenicity after 3 to 4 days by MTT method; type: functional, organism-based, Bovine viral diarrhea virus 1-NADL
Method in brief: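 Cytopathogenicity protection assay. MDBK cells at 3 × 10^4/well, grown overnight to confluence. Infected with BVDV NADL at m.o.i. 0.01 in MEM-E with 0.5% inactivated FBS, 1 mM Na pyruvate and 1% kanamycin. Serial compound dilutions added after 1 h. After 3–4 days at 37 °C, viability read by MTT; EC50 is the concentration giving 50% protection.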

[10] = Selectivity index, ratio of CC50 for human MT4 cells to EC50 for Vaccinia virus Elstree-Lister; type: toxicity, cell-based; settings: read-out: Ratio CC50/EC50
Coxsackievirus B2 = test: Antiviral activity against Human coxsackievirus B2 Ohio-1 infected in african green monkey Vero cells after 3 days by plaque reduction assay; type: functional, organism-based, Coxsackievirus B2 (strain Ohio-1); method in brief: as §2
[11] = Cytotoxicity against human HuH7 cells after 72 hrs; type: cell-based, Huh-7
Method in brief: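 GS4.1 replicon cells treated as in the replicon assay (twofold dilutions up to 75 µM, 72 h). Viability by CellTiter 96 AQueous One Solution; CC50 from % cytotoxicity versus concentration.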

Hepatitis C virus [12] = test: Inhibition of HCV 1b NS5B Cdelta21 RNA dependent RNA polymerase expressed in Escherichia coli after 30 mins by fluorescence assay; type: functional, Hepatitis C virus subtype 1b; settings: 0.5 h
Method in brief: (§5)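 N-His-tagged NS5B from E. coli Rosetta2(DE3)pLysS (BVDV C-terminal Δ24; HCV1b Δ21), Ni-NTA purified, 500–600 ng per 20 µL reaction. Template 10 µg/mL poly(rC), primer 0.1 µg/mL oligo(rG)12, substrate 80 µM GTP; 20 mM Tris pH 7.0, 0.5 mM MnCl2 or 5 mM MgCl2, 5% DMSO. Enzyme pre-incubated with drug 30 min at room temperature.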

[13] = Selectivity index, ratio of CC50 for MDBK cells to EC50 for Bovine viral diarrhea virus NADL; type: toxicity, cell-based; settings: cattle, read-out: Ratio CC50/EC50
[14] = Selectivity index, ratio of CC50 for human MT4 cells to EC50 for Bovine viral diarrhea virus NADL; type: toxicity, cell-based; settings: read-out: Ratio CC50/EC50
[15] = Inhibition of Bovine viral diarrhea virus NADL NS5B Cdelta24 RNA dependent RNA polymerase expressed in Escherichia coli after 30 mins by fluorescence assay; parameters: species or system Bovine viral diarrhea virus 1-NADL; method in brief: as §5
Hepatitis C virus [16] = test: Antiviral activity against HCV Con1 expressed in human HuH7 cells assessed as NS4A expression after 72 hrs by ELISA-based replicon assay; type: functional, organism-based, Hepacivirus hominis; settings: isolate Con1, Huh-7, 72 h
Method in brief: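 GS4.1 cells (Huh-7 carrying HCV Con1 subgenomic replicon) at 7.5 × 10^3/well. Ten twofold compound dilutions (top 75 µM), 0.5% DMSO, 72 h at 37 °C; replicon-free Huh-7 as negative control. NS4A measured by ELISA with anti-NS4A mAb A-236, peroxidase secondary and o-phenylenediamine, absorbance 492 nm. EC50 by four-parameter sigmoidal fit.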

[17] = tested on: Bovine viral diarrhea virus 1; test: Antiviral activity against Bovine viral diarrhea virus NADL infected in MDBK cells assessed as inhibition of viral replication administered up to 4 hrs post infection measured after 24 to 36 hrs by plaque reduction assay; type: functional, organism-based; settings: Bovine viral diarrhea virus 1-NADL
Method in brief: (§6)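 MDBK monolayers inoculated at room temperature with BVDV NADL, 300 PFU (m.o.i. 0.01 PFU/cell), 60 min adsorption, washed, kept in MEM-E + 1 mM Na pyruvate + 0.5% inactivated FBS at 37 °C. Medium containing 10× compound added for one window (−1–0, 0–2, 2–4 … 12–14 h), then washed out and fresh medium given. CPE scored at 24–36 h; viral titre by plaque assay.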

[18] = tested on: Bovine viral diarrhea virus 1; test: Antiviral activity against Bovine viral diarrhea virus NADL infected in MDBK cells assessed as protection from virus-induced cytopathogenicity administered up to 6 hrs post infection measured after 24 to 36 hrs by plaque reduction assay; type: functional, organism-based; settings: Bovine viral diarrhea virus 1-NADL; method in brief: as §6
[19] = tested on: Bovine viral diarrhea virus 1; test: Antiviral activity against Bovine viral diarrhea virus NADL infected in MDBK cells assessed as inhibition of post viral entry pre-budding stage of replication administered at 13 hrs post infection measured after 24 to 36 hrs by plaque reduction assay; type: functional, organism-based; settings: Bovine viral diarrhea virus 1-NADL; method in brief: as §6
MT4 = test: as §3; type: cell-based; settings: mt4, 96 h, 96 h; method in brief: as §4
[20] = Selectivity index, ratio of CC50 for human MT4 cells to EC50 for Human coxsackievirus B2 Ohio-1; type: toxicity, cell-based; settings: read-out: Ratio CC50/EC50
[21] = Selectivity index, ratio of CC50 for african green monkey Vero cells to EC50 for Human coxsackievirus B2 Ohio-1; type: toxicity, cell-based; settings: read-out: Ratio CC50/EC50
[22] = Bovine viral diarrhea virus isolates and strains, MDBK

SMILES | CC50 [1] | CC50 ([2]; MDBK cells) | EC50 (Poliovirus 1) | EC50 (Human alphaherpesvirus 1) | EC50 (Yellow fever virus) | CC50 at 96 h [4] | CC50 [5] | Activity [7] | Activity [8] | EC50 [9, 22] | EC50 (Coxsackievirus B2; Enterovirus B, Vero, 72 h) | CC50 at 72 h [11] | IC50 (Hepatitis C virus [12]) | selectivity ratio [13] | selectivity ratio [14] | IC50 [15] | EC50 (Hepatitis C virus [16]) | also measured
O=[N+]([O-])c1ccc(-c2nc3cc(Cl)c(Cl)cc3[nH]2)cc1 | > 100 µM | 56 µM | > 100 µM | > 100 µM | > 100 µM | 17 µM | ≥ 100 µM | inactive | inactive | > 56 µM | > 100 µM | – | – | – | – | – | – | EC50 (Vaccinia virus): 0.1 µM; EC50 [3]: > 100 µM; selectivity ratio [6]: ≥ 1000; selectivity ratio [10]: 170
CC(=O)Nc1ccc(-c2nc3cc(Cl)c(Cl)cc3[nH]2)cc1 | > 100 µM | 58 µM | > 100 µM | > 100 µM | > 100 µM | > 100 µM | > 100 µM | inactive | inactive | 1 µM | > 100 µM | > 75 µM | 5 µM | 58 | > 100 | 3 µM | 32 µM | –
Nc1ccc(-c2nc3cc([N+](=O)[O-])ccc3[nH]2)cc1 | > 100 µM | 79 µM | > 100 µM | > 100 µM | > 100 µM | 100 µM | > 100 µM | inactive | inactive | 1.5 µM | > 100 µM | – | 33 µM | 53 | 67 | 18 µM | – | –
CC(=O)Nc1ccc(-c2nc3cc([N+](=O)[O-])ccc3[nH]2)cc1 | > 100 µM | > 100 µM | > 100 µM | > 100 µM | > 100 µM | > 100 µM | > 100 µM | inactive | inactive | 0.8 µM | > 100 µM | > 90 µM | 30 µM | > 125 | > 125 | 12 µM | 38 µM | Activity [17]: Active; Activity [18]: Active; Activity [19]: Active
O=C(CN1CCOCC1)Nc1ccc(-c2nc3cc(Cl)c(Cl)cc3[nH]2)cc1 | > 100 µM | – | – | – | > 100 µM | – | > 100 µM | inactive | inactive | – | – | – | – | – | – | – | – | CC50 ([2]; mdbk): > 100 µM; CC50 (MT4): > 100 µM; EC50 ([9]; mdbk): > 100 µM; EC50 (Coxsackievirus B2; vero): > 100 µM
CC(=O)Nc1ccc(-c2nc3cc(C(F)(F)F)ccc3[nH]2)cc1 | 53 µM | 50 µM | 16 µM | 7 µM | > 53 µM | 19 µM | 50 µM | inactive | inactive | 1.3 µM | 3 µM | – | – | 39 | 15 | – | – | selectivity ratio [20]: 6.3; selectivity ratio [21]: 17
